In ChEMBL document CHEMBL3627671, “Novel derivatives of nitro-substituted salicylic acids: Synthesis, antimicrobial activity and cytotoxicity” (Bioorg Med Chem, 2015):
Values after ≈ are worked out from the molar mass of the structure shown.

Key:
Type in all cases: functional
[1] = tested on: Mycobacterium tuberculosis; assay: Antimycobacterial activity against Mycobacterium tuberculosis H37Rv 331/88 after 14 days; details: H37Rv 331/88, 336 h
[2] = tested on: Mycobacterium tuberculosis; assay: Antimycobacterial activity against Mycobacterium tuberculosis H37Rv 331/88 after 21 days; details: H37Rv 331/88, 504 h
Mycobacterium avium [3] = assay: Antimycobacterial activity against Mycobacterium avium 330/80 after 14 days; details: 330/80, 336 h
Mycobacterium avium [4] = assay: Antimycobacterial activity against Mycobacterium avium 330/80 after 21 days; details: 330/80, 504 h
Mycobacterium kansasii [5] = assay: Antimycobacterial activity against Mycobacterium kansasii 235/80 after 7 days; details: 235/80, 168 h
How it was run: (§1)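 Šula's semisynthetic medium micromethod at 37 °C, read after 7, 14 and 21 days. The 1.0 McFarland suspension was diluted 10^-4. MIC determined. 6509/96 is a clinical isolate.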

Mycobacterium kansasii [6] = assay: Antimycobacterial activity against Mycobacterium kansasii 235/80 after 14 days; details: 235/80, 336 h; how it was run: as §1
Mycobacterium kansasii [7] = assay: Antimycobacterial activity against Mycobacterium kansasii 235/80 after 21 days; details: 235/80, 504 h; how it was run: as §1
Mycobacterium kansasii [8] = assay: Antimycobacterial activity against Mycobacterium kansasii 6509/96 after 7 days; details: 6509/96, 168 h; how it was run: as §1
Mycobacterium kansasii [9] = assay: Antimycobacterial activity against Mycobacterium kansasii 6509/96 after 14 days; details: 6509/96, 336 h; how it was run: as §1
Mycobacterium kansasii [10] = assay: Antimycobacterial activity against Mycobacterium kansasii 6509/96 after 21 days; details: 6509/96, 504 h; how it was run: as §1
Staphylococcus aureus [11] = assay: Antibacterial activity against Staphylococcus aureus CCM 4516/08 after 24 hrs by microdilution broth method; details: CCM 4516/08, 24 h
Staphylococcus aureus [12] = assay: Antibacterial activity against Staphylococcus aureus CCM 4516/08 after 48 hrs by microdilution broth method; details: CCM 4516/08, 48 h
Staphylococcus aureus [13] = assay: Antibacterial activity against methicillin-resistant Staphylococcus aureus H 5996/08 after 24 hrs by microdilution broth method; details: H 5996/08, 24 h
Staphylococcus aureus [14] = assay: Antibacterial activity against methicillin-resistant Staphylococcus aureus H 5996/08 after 48 hrs by microdilution broth method; details: H 5996/08, 48 h
[15] = tested on: Staphylococcus epidermidis; assay: Antibacterial activity against Staphylococcus epidermidis H 6966/08 after 24 hrs by microdilution broth method; details: H 6966/08, 24 h
How it was run: (§2)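 Mueller-Hinton broth microdilution (modified M07-A07), pH 7.4 (±0.2). Compounds dissolved in DMSO, tested at final 500 to 0.49 µmol/L. Inoculum in sterile water matched to 0.5 McFarland. Incubated in the dark, humid atmosphere, 35 °C, read at 24 and 48 h visually and at 540 nm. MIC taken as ≥95% growth reduction (IC95) versus control.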

[16] = tested on: Staphylococcus epidermidis; assay: Antibacterial activity against Staphylococcus epidermidis H 6966/08 after 48 hrs by microdilution broth method; details: H 6966/08, 48 h; how it was run: as §2
Enterococcus sp. [17] = assay: Antibacterial activity against Enterococcus sp. J 14365/08 after 24 hrs by microdilution broth method; details: J 14365/08, 24 h; how it was run: as §2
Enterococcus sp. [18] = assay: Antibacterial activity against Enterococcus sp. J 14365/08 after 48 hrs by microdilution broth method; details: J 14365/08, 48 h; how it was run: as §2
Escherichia coli [19] = assay: Antibacterial activity against Escherichia coli CCM4517 after 24 hrs by microdilution broth method; details: CCM4517, 24 h; how it was run: as §2
Escherichia coli [20] = assay: Antibacterial activity against Escherichia coli CCM4517 after 48 hrs by microdilution broth method; details: CCM4517, 48 h; how it was run: as §2
Klebsiella pneumoniae [21] = assay: Antibacterial activity against Klebsiella pneumoniae D 11750/08 after 24 hrs by microdilution broth method; details: D 11750/08, 24 h; how it was run: as §2
Klebsiella pneumoniae [22] = assay: Antibacterial activity against Klebsiella pneumoniae D 11750/08 after 48 hrs by microdilution broth method; details: D 11750/08, 48 h; how it was run: as §2
Klebsiella pneumoniae [23] = assay: Antibacterial activity against ESBL-positive Klebsiella pneumoniae J 14368/08 after 24 hrs by microdilution broth method; details: J 14368/08, 24 h; how it was run: as §2
Klebsiella pneumoniae [24] = assay: Antibacterial activity against ESBL-positive Klebsiella pneumoniae J 14368/08 after 48 hrs by microdilution broth method; details: J 14368/08, 48 h; how it was run: as §2
Pseudomonas aeruginosa [25] = assay: Antibacterial activity against Pseudomonas aeruginosa CCM 1961 after 24 hrs by microdilution broth method; details: CCM 1961, 24 h; how it was run: as §2
Pseudomonas aeruginosa [26] = assay: Antibacterial activity against Pseudomonas aeruginosa CCM 1961 after 48 hrs by microdilution broth method; details: CCM 1961, 48 h; how it was run: as §2
Candida albicans [27] = assay: Antifungal activity against Candida albicans ATCC 44859 after 24 hrs by microdilution broth method; details: ATCC 44859, 24 h
How it was run: (§3)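 CLSI M27-A3 broth microdilution in RPMI 1640 with glutamine, buffered to pH 7.0 with MOPS; DMSO diluent. Yeast inoculum 5 × 10^3 ± 0.2 CFU/mL. Moulds grown on Sabouraud agar 3–10 days before spore harvest, final inoculum 0.5-5 × 10^4 CFU/mL, checked in a Bürker chamber. Incubated dark, humid, 35 °C, read at 24 and 48 h visually and at 540 nm. MIC taken as ≥80% (yeasts) or ≥50% (filamentous) growth reduction versus control.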

Candida albicans [28] = assay: Antifungal activity against Candida albicans ATCC 44859 after 48 hrs by microdilution broth method; details: ATCC 44859, 48 h; how it was run: as §3
Candida tropicalis [29] = assay: Antifungal activity against Candida tropicalis 156 after 24 hrs by microdilution broth method; details: Candida tropicalis, 156, 24 h; how it was run: as §3
Candida tropicalis [30] = assay: Antifungal activity against Candida tropicalis 156 after 48 hrs by microdilution broth method; details: Candida tropicalis, 156, 48 h; how it was run: as §3
Pichia kudriavzevii [31] = assay: Antifungal activity against Candida krusei E28 after 24 hrs by microdilution broth method; details: E28, 24 h; how it was run: as §3
Pichia kudriavzevii [32] = assay: Antifungal activity against Candida krusei E28 after 48 hrs by microdilution broth method; details: E28, 48 h; how it was run: as §3
Nakaseomyces glabratus [33] = assay: Antifungal activity against Candida glabrata 20/I after 24 hrs by microdilution broth method; how it was run: as §3
Nakaseomyces glabratus [34] = assay: Antifungal activity against Candida glabrata 20/I after 48 hrs by microdilution broth method; how it was run: as §3
Trichosporon asahii [35] = assay: Antifungal activity against Trichosporon asahii 1188 after 24 hrs by microdilution broth method; details: Trichosporon asahii, 1188, 24 h; how it was run: as §3
Trichosporon asahii [36] = assay: Antifungal activity against Trichosporon asahii 1188 after 48 hrs by microdilution broth method; details: Trichosporon asahii, 1188, 48 h; how it was run: as §3
Aspergillus fumigatus [37] = assay: Antifungal activity against Aspergillus fumigatus 231 after 24 hrs by microdilution broth method; details: Aspergillus fumigatus, 231, 24 h; how it was run: as §3
Aspergillus fumigatus [38] = assay: Antifungal activity against Aspergillus fumigatus 231 after 48 hrs by microdilution broth method; details: Aspergillus fumigatus, 231, 48 h; how it was run: as §3
Lichtheimia corymbifera [39] = assay: Antifungal activity against Absidia corymbifera 272 after 24 hrs by microdilution broth method; details: Lichtheimia corymbifera, 272, 24 h; how it was run: as §3
Lichtheimia corymbifera [40] = assay: Antifungal activity against Absidia corymbifera 272 after 48 hrs by microdilution broth method; details: Lichtheimia corymbifera, 272, 48 h; how it was run: as §3
[41] = tested on: Trichophyton mentagrophytes; assay: Antifungal activity against Trichophyton mentagrophytes 445 after 24 hrs by microdilution broth method; details: Trichophyton mentagrophytes, 445, 24 h
[42] = tested on: Trichophyton mentagrophytes; assay: Antifungal activity against Trichophyton mentagrophytes 445 after 48 hrs by microdilution broth method; details: Trichophyton mentagrophytes, 445, 48 h

## O=C(Nc1cccc([N+](=O)[O-])c1)c1cc([N+](=O)[O-])ccc1O
[1]
  MIC: 62.5 µM (≈ 19 µg/mL)
[2]
  MIC: 62.5 µM (≈ 19 µg/mL)
Mycobacterium avium [3]
  MIC: 125 µM (≈ 37.9 µg/mL)
Mycobacterium avium [4]
  MIC: 125 µM (≈ 37.9 µg/mL)
Mycobacterium kansasii [5]
  MIC: 16 µM (≈ 4.85 µg/mL)
Mycobacterium kansasii [6]
  MIC: 62.5 µM (≈ 19 µg/mL)
Mycobacterium kansasii [7]
  MIC: 125 µM (≈ 37.9 µg/mL)
Mycobacterium kansasii [8]
  MIC: 62.5 µM (≈ 19 µg/mL)
Mycobacterium kansasii [9]
  MIC: 125 µM (≈ 37.9 µg/mL)
Mycobacterium kansasii [10]
  MIC: 125 µM (≈ 37.9 µg/mL)
Staphylococcus aureus [11]
  MIC: 500 µM (≈ 152 µg/mL)
Staphylococcus aureus [12]
  MIC: 500 µM (≈ 152 µg/mL)
Staphylococcus aureus [13]
  MIC: 500 µM (≈ 152 µg/mL)
Staphylococcus aureus [14]
  MIC: 500 µM (≈ 152 µg/mL)
[15]
  MIC: 500 µM (≈ 152 µg/mL)
[16]
  MIC: 500 µM (≈ 152 µg/mL)
Enterococcus sp. [17]
  MIC: > 500 µM
Enterococcus sp. [18]
  MIC: > 500 µM
Escherichia coli [19]
  MIC: > 500 µM
Escherichia coli [20]
  MIC: > 500 µM
Klebsiella pneumoniae [21]
  MIC: > 500 µM
Klebsiella pneumoniae [22]
  MIC: > 500 µM
Klebsiella pneumoniae [23]
  MIC: > 500 µM
Klebsiella pneumoniae [24]
  MIC: > 500 µM
Pseudomonas aeruginosa [25]
  MIC: > 500 µM
Pseudomonas aeruginosa [26]
  MIC: > 500 µM
Candida albicans [27]
  MIC: > 250 µM
Candida albicans [28]
  MIC: > 250 µM
Candida tropicalis [29]
  MIC: > 250 µM
Candida tropicalis [30]
  MIC: > 250 µM
Pichia kudriavzevii [31]
  MIC: > 250 µM
Pichia kudriavzevii [32]
  MIC: > 250 µM
Nakaseomyces glabratus [33]
  MIC: > 250 µM
Nakaseomyces glabratus [34]
  MIC: > 250 µM
Trichosporon asahii [35]
  MIC: > 250 µM
Trichosporon asahii [36]
  MIC: > 250 µM
Aspergillus fumigatus [37]
  MIC: > 250 µM
Aspergillus fumigatus [38]
  MIC: > 250 µM
Lichtheimia corymbifera [39]
  MIC: > 250 µM
Lichtheimia corymbifera [40]
  MIC: > 250 µM
[41]
  MIC: > 250 µM
[42]
  MIC: > 250 µM

## O=C(Nc1ccc([N+](=O)[O-])cc1)c1cc([N+](=O)[O-])ccc1O
[1]
  MIC: 62.5 µM (≈ 19 µg/mL)
[2]
  MIC: 125 µM (≈ 37.9 µg/mL)
Mycobacterium avium [3]
  MIC: 250 µM (≈ 75.8 µg/mL)
Mycobacterium avium [4]
  MIC: 250 µM (≈ 75.8 µg/mL)
Mycobacterium kansasii [5]
  MIC: 16 µM (≈ 4.85 µg/mL)
Mycobacterium kansasii [6]
  MIC: 62.5 µM (≈ 19 µg/mL)
Mycobacterium kansasii [7]
  MIC: 125 µM (≈ 37.9 µg/mL)
Mycobacterium kansasii [8]
  MIC: 62.5 µM (≈ 19 µg/mL)
Mycobacterium kansasii [9]
  MIC: 125 µM (≈ 37.9 µg/mL)
Mycobacterium kansasii [10]
  MIC: 125 µM (≈ 37.9 µg/mL)
Staphylococcus aureus [11]
  MIC: 250 µM (≈ 75.8 µg/mL)
Staphylococcus aureus [12]
  MIC: 250 µM (≈ 75.8 µg/mL)
Staphylococcus aureus [13]
  MIC: 250 µM (≈ 75.8 µg/mL)
Staphylococcus aureus [14]
  MIC: 250 µM (≈ 75.8 µg/mL)
[15]
  MIC: 500 µM (≈ 152 µg/mL)
[16]
  MIC: 500 µM (≈ 152 µg/mL)
Enterococcus sp. [17]
  MIC: > 500 µM
Enterococcus sp. [18]
  MIC: > 500 µM
Escherichia coli [19]
  MIC: > 500 µM
Escherichia coli [20]
  MIC: > 500 µM
Klebsiella pneumoniae [21]
  MIC: > 500 µM
Klebsiella pneumoniae [22]
  MIC: > 500 µM
Klebsiella pneumoniae [23]
  MIC: > 500 µM
Klebsiella pneumoniae [24]
  MIC: > 500 µM
Pseudomonas aeruginosa [25]
  MIC: > 500 µM
Pseudomonas aeruginosa [26]
  MIC: > 500 µM
Candida albicans [27]
  MIC: > 500 µM
Candida albicans [28]
  MIC: > 500 µM
Candida tropicalis [29]
  MIC: > 500 µM
Candida tropicalis [30]
  MIC: > 500 µM
Pichia kudriavzevii [31]
  MIC: > 500 µM
Pichia kudriavzevii [32]
  MIC: > 500 µM
Nakaseomyces glabratus [33]
  MIC: > 500 µM
Nakaseomyces glabratus [34]
  MIC: > 500 µM
Trichosporon asahii [35]
  MIC: > 500 µM
Trichosporon asahii [36]
  MIC: > 500 µM
Aspergillus fumigatus [37]
  MIC: > 500 µM
Aspergillus fumigatus [38]
  MIC: > 500 µM
Lichtheimia corymbifera [39]
  MIC: > 500 µM
Lichtheimia corymbifera [40]
  MIC: > 500 µM
[41]
  MIC: > 500 µM
[42]
  MIC: > 500 µM
